Results from ChEMBL document CHEMBL1132688, “Synthesis of a series of 4-benzyloxyaniline analogues as neuronal N-type calcium channel blockers with improved anticonvulsant and analgesic properties” (J Med Chem, 1999).
Values after ≈ are worked out from the molar mass of the structure shown.

Assays:
Mus musculus [1] = assay: Anticonvulsant activity at 30 mg/kg tested against audiogenic seizure model using DBA/2 mice; assay type: functional
How it was run: (§1)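 Male DBA/2 mice, 3–4 weeks old (6.5–12 g, 20–23 days), n = 5 per dose, given iv into retro-orbital sinus; tested 15 or 45 min post-dose with sound stimulus until tonic extension or max 60 s. Value is percentage of mice without tonic seizure.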

[2] = molecular target: Voltage-dependent N-type calcium channel subunit alpha-1B (Homo sapiens, UniProt Q00975); assay: Inhibition of N-type calcium channels in IMR32 human neuroblastoma cells; assay type: functional
How it was run: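 Differentiated IMR32 cells (dibutyryl cAMP 1 mM + BrdU 2.5 μM, 7–13 days), Indo-1 AM loaded; 10 min compound preincubation at 30 °C with 5 μM nitrendipine; high-K+ depolarization, fluorescence ratio 400/490 nm (ex 350 nm). Percent inhibition of K+-evoked Ca2+ rise; IC50 from five-point curves, four-parameter logistic fit.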

[3] = solubility at pH 4; assay type: physicochemical; settings: buffer
[4] = solubility at pH 7.4; assay type: physicochemical; settings: buffer
How it was run: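 DMSO solution diluted 20-fold into PBS with 25 mM potassium phosphate pH 7.4 (final 5% DMSO) to precipitate; stirred 1 h at 22 °C, centrifuged 20000g 5 min; supernatant quantified by HPLC against DMSO standard.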

Mus musculus [5] = species: Mus musculus; assay: Anticonvulsant activity against audiogenic seizure model using DBA/2 mice; assay type: functional
How it was run: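 Male DBA/2 mice, 3–4 weeks old (6.5–12 g, 20–23 days); iv dosing into retro-orbital sinus, tested 15 or 45 min later. Sound stimulus in enclosed chamber until tonic extension or max 60 s. Tonic seizure occurrence used for ED50 by probit analysis; each mouse used once per time/dose point.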

Mus musculus [6] = assay: Anticonvulsant activity at 10 mg/kg tested against audiogenic seizure model using DBA/2 mice; assay type: functional; how it was run: as §1

Chain of Voltage-dependent N-type calcium channel subunit alpha-1B (Q00975 whole entry): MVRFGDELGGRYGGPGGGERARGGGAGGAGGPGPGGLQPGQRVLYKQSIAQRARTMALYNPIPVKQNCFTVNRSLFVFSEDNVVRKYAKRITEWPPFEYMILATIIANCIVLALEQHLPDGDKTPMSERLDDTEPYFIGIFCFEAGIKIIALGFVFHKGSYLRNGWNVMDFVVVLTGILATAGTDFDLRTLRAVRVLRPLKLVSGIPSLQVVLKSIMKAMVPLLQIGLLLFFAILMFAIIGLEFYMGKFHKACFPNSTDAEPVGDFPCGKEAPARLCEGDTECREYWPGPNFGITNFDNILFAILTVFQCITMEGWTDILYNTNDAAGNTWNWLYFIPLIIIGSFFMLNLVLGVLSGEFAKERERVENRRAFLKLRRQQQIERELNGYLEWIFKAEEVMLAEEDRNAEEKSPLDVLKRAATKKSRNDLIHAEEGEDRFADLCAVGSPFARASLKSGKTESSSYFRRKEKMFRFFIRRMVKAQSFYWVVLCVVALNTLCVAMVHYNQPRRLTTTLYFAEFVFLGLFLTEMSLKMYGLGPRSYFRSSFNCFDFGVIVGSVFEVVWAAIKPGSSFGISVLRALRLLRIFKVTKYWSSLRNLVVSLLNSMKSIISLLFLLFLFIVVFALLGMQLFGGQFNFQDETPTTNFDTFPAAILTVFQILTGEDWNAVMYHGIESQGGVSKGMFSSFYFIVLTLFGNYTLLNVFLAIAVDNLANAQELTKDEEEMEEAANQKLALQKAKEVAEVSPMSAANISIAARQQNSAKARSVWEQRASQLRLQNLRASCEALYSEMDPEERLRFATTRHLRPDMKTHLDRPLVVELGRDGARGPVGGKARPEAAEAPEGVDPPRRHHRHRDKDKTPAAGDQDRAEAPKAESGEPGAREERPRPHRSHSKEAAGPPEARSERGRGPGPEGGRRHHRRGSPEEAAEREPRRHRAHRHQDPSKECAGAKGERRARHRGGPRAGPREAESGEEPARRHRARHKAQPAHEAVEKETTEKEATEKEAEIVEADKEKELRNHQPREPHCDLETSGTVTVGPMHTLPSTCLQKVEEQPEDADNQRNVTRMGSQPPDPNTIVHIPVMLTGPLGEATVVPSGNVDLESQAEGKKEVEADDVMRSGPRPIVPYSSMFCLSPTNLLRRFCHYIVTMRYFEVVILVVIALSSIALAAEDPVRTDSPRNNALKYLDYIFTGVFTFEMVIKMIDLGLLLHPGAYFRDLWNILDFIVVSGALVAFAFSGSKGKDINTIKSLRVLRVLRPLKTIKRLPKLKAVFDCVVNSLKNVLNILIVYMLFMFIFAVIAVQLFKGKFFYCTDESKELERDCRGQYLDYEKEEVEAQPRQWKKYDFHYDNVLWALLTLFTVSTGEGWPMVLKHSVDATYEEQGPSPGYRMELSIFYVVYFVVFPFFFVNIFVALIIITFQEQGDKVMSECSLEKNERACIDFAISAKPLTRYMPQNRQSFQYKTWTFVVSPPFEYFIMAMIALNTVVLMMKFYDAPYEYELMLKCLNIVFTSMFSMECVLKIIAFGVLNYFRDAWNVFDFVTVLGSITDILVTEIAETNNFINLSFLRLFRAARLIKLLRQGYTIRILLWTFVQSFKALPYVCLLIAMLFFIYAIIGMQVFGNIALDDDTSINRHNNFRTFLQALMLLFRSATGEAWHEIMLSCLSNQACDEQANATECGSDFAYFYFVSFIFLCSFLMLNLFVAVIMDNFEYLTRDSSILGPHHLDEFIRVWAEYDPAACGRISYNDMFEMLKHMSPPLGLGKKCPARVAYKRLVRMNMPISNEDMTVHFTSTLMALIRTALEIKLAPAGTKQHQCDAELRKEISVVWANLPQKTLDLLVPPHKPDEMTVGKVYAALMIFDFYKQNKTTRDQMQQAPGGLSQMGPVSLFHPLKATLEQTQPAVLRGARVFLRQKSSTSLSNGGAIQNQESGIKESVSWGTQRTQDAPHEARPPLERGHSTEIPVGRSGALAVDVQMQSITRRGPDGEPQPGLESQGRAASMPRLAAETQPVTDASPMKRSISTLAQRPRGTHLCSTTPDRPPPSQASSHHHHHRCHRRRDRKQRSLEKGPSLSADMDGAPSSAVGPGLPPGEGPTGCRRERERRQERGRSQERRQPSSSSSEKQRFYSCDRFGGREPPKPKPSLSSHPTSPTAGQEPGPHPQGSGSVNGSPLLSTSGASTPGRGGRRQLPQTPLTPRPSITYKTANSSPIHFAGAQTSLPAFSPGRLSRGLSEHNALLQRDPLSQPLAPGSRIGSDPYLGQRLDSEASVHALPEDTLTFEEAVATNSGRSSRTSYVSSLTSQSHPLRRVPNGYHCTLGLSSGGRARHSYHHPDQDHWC

SMILES | Anticonulsant activity (Mus musculus [1]) [%] | IC50 [2] [nM] | further results
CCN(c1ccc(OCc2ccccc2)cc1)C1CCN(C(=O)[C@H](CC(C)C)NC(=O)N2CCCCCC2)CC1 | 0 | – | –
CC(C)C[C@H](NC(=O)N1CCCCCC1)C(=O)N1CCC(Nc2ccc(OCc3ccccc3)cc2)CC1 | 60 | – | –
CC(C)=CCN(c1ccc(OCc2ccccc2)cc1)C1CCN(C(=O)[C@H](CC(C)C)NC(=O)N2CCCCCC2)CC1 | 0 | – | –
CC(C)=CCN(c1ccc(OCc2ccccc2)cc1)C1CCNCC1 | – | 4700 | –
CC(C)=CCN(c1ccc(OCc2ccccc2)cc1)C1CCN(C(=O)[C@@H](N)CC(C)C)CC1 | – | 670 | solubility [3]: 100 mM (≈ 46400 µg/mL); solubility [4]: 87 µM (≈ 40.3 µg/mL); ED50 (Mus musculus [5]): 6 mg/kg
CC(C)=CCN(c1ccc(OCc2ccccc2)cc1)C1CCCN(C(=O)[C@H](CC(C)C)NC(=O)N2CCCCCC2)C1 (stereo partly drawn) | – | 1500 | –
CC(C)C[C@H](NC(=O)N1CCCCCC1)C(=O)N1CCC(N(CCC(C)O)c2ccc(OCc3ccccc3)cc2)CC1 (stereo partly drawn) | – | 4600 | solubility [4]: 4 µM (≈ 2.37 µg/mL)
CC(C)=CCN(c1ccc(OCc2ccccc2)cc1)C1CCN(C(=O)[C@H](CC(C)C)NCCC(C)C)CC1 | – | – | Anticonulsant activity (Mus musculus [6]): 20%
CC(C)=CCN(C[C@H](C)NC(=O)[C@H](CC(C)C)NC(=O)N1CCCCCC1)c1ccc(OCc2ccccc2)cc1 | – | 1000 | –
